According to ChEMBL document CHEMBL1255261, “Lethal mutagenesis of picornaviruses with N-6-modified purine nucleoside analogues” (Antimicrob Agents Chemother, 2008):

How the values were obtained:
Enterovirus C [1] = test: Antiviral activity against Poliovirus infected in compound pre-treated HeLaS3 cells assessed as reduction in viral titer at 2 mM after 6 hrs relative to control; format: functional, HeLa S3; parameters: scale not given: the % may be the effect or the level left
Procedure, shortened: (§1)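 HeLa S3 cells (DMEM/F-12, 2% dialyzed FBS, 37°C, 5% CO2) pretreated 1 h with nucleoside (0.5 or 2 mM), then infected with PV at MOI 5. Fresh medium with analogue added, infection run 6 h at 37°C. Cell-associated virus collected by freeze-thaw and titred on HeLa S3 monolayers. Result given as percent titer reduction versus untreated control.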

Coxsackievirus [2] = test: Antiviral activity against Coxsackievirus infected in compound pre-treated HeLaS3 cells assessed as reduction in viral titer at 2 mM after 6 hrs relative to control; format: functional, HeLa S3; parameters: scale not given: the % may be the effect or the level left
Procedure, shortened: (§2)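 HeLa S3 cells pretreated with nucleoside (0.5 or 2 mM) for 1 h, then infected with CVB3 at MOI 5. Fresh medium containing the analogue was added and infection ran 6 h at 37°C. Cell-associated virus was collected by freeze-thaw and titrated on HeLa S3 monolayers. Result is percent reduction in titer versus untreated infection.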

Coxsackievirus [3] = test: Antiviral activity against Coxsackievirus infected in compound pre-treated HeLaS3 cells assessed as reduction in viral titer at 0.5 mM after 6 hrs relative to control; format: functional, HeLa S3; parameters: scale not given: the % may be the effect or the level left; procedure, shortened: as §2
Enterovirus C [4] = test: Antiviral activity against Poliovirus infected in compound pre-treated HeLaS3 cells assessed as reduction in viral titer at 0.5 mM after 6 hrs relative to control; format: functional, HeLa S3; parameters: scale not given: the % may be the effect or the level left; procedure, shortened: as §1
[5] = Metabolic stability in human HeLaS3 cells assessed as JA28-triphosphate at 0.5 mM after 2 hrs by reverse-phase HPLC; format: ADME, cell-based; conditions: hela s3, 2 h, 500 µM
Procedure, shortened: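 Suspension-adapted HeLa S3 cells at 5 × 10^6 cells/ml in S-MEM with 2% dialyzed FBS were pretreated with actinomycin D (2.5 μg/ml, 15 min, 37°C). Nucleoside was then added to 0.5 mM final with 1% DMSO, 2 h at 37°C. Cells were extracted with ice-cold 0.6 M TCA, then trioctylamine/trichlorotrifluoroethane. Aqueous layer was run on C18 reversed-phase HPLC (CH3CN gradient in KH2PO4, pH 6.0). Triphosphate was identified by retention time and UV spectrum against synthesized standard.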

[6] = Cytotoxicity against human HeLaS3 cells assessed cell viability at 0.05 after 24 hrs by Alamar blue assay; format: cell-based, HeLa S3; conditions: read-out: Activity
Procedure, shortened: (§3)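 HeLa S3 cells were seeded at 2 × 10^3 per well in DMEM/F-12 with 2% FBS and allowed to adhere 1 h at 37°C. Nucleoside in medium (0.05–2 mM) was added with continuous exposure at 37°C. Resazurin (Alamar blue) was added 6 h before the 24 h read. Percent reduction was taken from A570 corrected by A590 and normalized to vehicle (DMSO) cells set at 100%. Triplicate wells, mean ± SD.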

[7] = Cytotoxicity against human HeLaS3 cells assessed cell viability at 2 mM after 24 hrs by Alamar blue assay; format: cell-based, HeLa S3; conditions: read-out: Activity; procedure, shortened: as §3

| SMILES | Activity (Enterovirus C [1]) | Activity (Coxsackievirus [2]) | Activity (Coxsackievirus [3]) | Activity (Enterovirus C [4]) | Stability [5] | viability at 24 h [6] | viability at 24 h, 2000 µM [7] |
| --- | --- | --- | --- | --- | --- | --- | --- |
| CN(N)c1ncnc2c1ncn2[C@@H]1O[C@H](CO)[C@@H](O)[C@H]1O | 35% | 0% | – | – | – | – | – |
| OC[C@H]1O[C@@H](n2cnc3c(NO)ncnc32)[C@H](O)[C@@H]1O | – | – | 97% | 98% | Stable | 61% | – |
| Nc1nc2c(ncn2[C@@H]2O[C@H](CO)[C@@H](O)[C@H]2O)/c(=N\O)[nH]1 | 99.97% | 99.99% | – | – | – | – | 37% |
| CO/N=c1/[nH]cnc2c1ncn2[C@@H]1O[C@H](CO)[C@@H](O)[C@H]1O | 81% | 22% | – | – | – | – | – |
| NNc1nc(N)nc2c1ncn2[C@@H]1O[C@H](CO)[C@@H](O)[C@H]1O | 97% | 95% | – | – | – | – | 57% |
| NNc1ncnc2c1ncn2[C@@H]1O[C@H](CO)[C@@H](O)[C@H]1O | – | – | 99.9% | 99.7% | – | 56% | – |
| CO/N=c1/[nH]c(N)nc2c1ncn2[C@@H]1O[C@H](CO)[C@@H](O)[C@H]1O | 45% | 0% | – | – | – | – | – |
| CN(N)c1nc(N)nc2c1ncn2[C@@H]1O[C@H](CO)[C@@H](O)[C@H]1O | 88% | 11% | – | – | – | – | – |
